The record followed here is ChEMBL document CHEMBL3085739, “Design, synthesis, and biological evaluation of 2-oxo-3,4-dihydropyrimido[4,5-d]pyrimidinyl derivatives as new irreversible epidermal growth factor receptor inhibitors with improved pharmacokinetic properties” (J Med Chem, 2013).

Series [1] is described as follows: Antiproliferative activity against human H460 cells expressing wild-type EGFR after 72 hrs by MTS assay. It counts as cell-based. Particulars: NCI-H460, 72 h. Summed up: (§1)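 MTS proliferation assay: cells exposed to compound for 72 h at six concentrations (0.1 nM to 10 μM), each concentration run six times. Cell number per line set to give an absorbance of 0.5–1.2 at […]. IC50 from a nonlinear sigmoidal dose–response fit. Values are means of at least three independent experiments.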

Series [2] is described as follows: Antiproliferative activity against human HL7702 cells after 72 hrs by MTS assay. The class given is cell-based. The settings on record: L02, 72 h. Background: Tetrazolium dyes change colour on reduction, which living cells bring about.
The target in series [3] is T1, Epidermal growth factor receptor (Homo sapiens, UniProt P00533, L858R/T790M). Nature of the series: Inhibition of EGFR L858R/T790M double mutant (unknown origin) after 1.5 hrs by FRET-based Z'-Lyte assay. The class given is protein assay.
A further series has as its system Mus musculus. The series is described as follows: Toxicity in SCID nude mouse xenografted with human NCI-H1975 cells assessed as body weight loss at 10 to 30 mg/kg, po qd after 14 days relative to vehicle-treated control. The class given is organism-based. The settings on record: in vivo, 336 h. Also noted: dose 10-30 mg/kg, route oral. Summed up:
(§2)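 SCID mice (6 weeks) were given H1975 cells subcutaneously in the right flank at 2 × 10^6 per mouse. At 200−300 mm3, n = 5 per group were randomized to daily oral vehicle or compound at 10 or 30 mg/kg for 14 days. Vehicle: 1% DMSO, 5% EtOH, 15% castor oil, 79% H2O. Tumors (W²·L/2) and body weight were measured every other day; TGI was calculated against vehicle controls.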
(A xenograft is tissue or cells of one species grown in another, often human tumour cells in immunodeficient mice.)

A short description of series [4]: AUC (0 to infinity) in Sprague-Dawley rat at 5 mg/kg, iv by LC/MS analysis. The class given is ADME, organism-based. Also noted: time infinity, dose 5 mg/kg, route intravenous. The settings on record: plasma. Summed up: (§3)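 Male Sprague-Dawley rats (180−220 g), n = 4 per route, single iv dose 5 mg/kg or oral gavage 25 mg/kg. Vehicle was 2% DMSO, 4% EtOH, 4% castor oil, 90% H2O. Orbital sinus blood was taken from 2 min to 72 h into heparinized tubes. Plasma levels were measured by LC/MS with propranolol internal standard and analysed by pharmacokinetic modelling.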

Series [5] deals with Mast/stem cell growth factor receptor Kit (Homo sapiens) (UniProt P10721). Nature of the series: Binding affinity to KIT (unknown origin).
Series [6] concerns the target Proto-oncogene tyrosine-protein kinase Src (Homo sapiens) (UniProt P12931). Nature of the series: Binding affinity to SRC (unknown origin).
Series [7] is described as follows: Oral bioavailability in Sprague-Dawley rat at 25 mg/kg by LC/MS analysis. It counts as ADME, organism-based. Particulars: in vivo. The essentials: as §3
For series [8], the system named is Epidermal growth factor receptor (Homo sapiens), P00533 [L858R,T790M]. Particulars: NCI-H1975, 33 nM.
The target of series [9] is T2, Tyrosine-protein kinase JAK3 (Homo sapiens) (UniProt P52333).
T2 sequence (whole entry): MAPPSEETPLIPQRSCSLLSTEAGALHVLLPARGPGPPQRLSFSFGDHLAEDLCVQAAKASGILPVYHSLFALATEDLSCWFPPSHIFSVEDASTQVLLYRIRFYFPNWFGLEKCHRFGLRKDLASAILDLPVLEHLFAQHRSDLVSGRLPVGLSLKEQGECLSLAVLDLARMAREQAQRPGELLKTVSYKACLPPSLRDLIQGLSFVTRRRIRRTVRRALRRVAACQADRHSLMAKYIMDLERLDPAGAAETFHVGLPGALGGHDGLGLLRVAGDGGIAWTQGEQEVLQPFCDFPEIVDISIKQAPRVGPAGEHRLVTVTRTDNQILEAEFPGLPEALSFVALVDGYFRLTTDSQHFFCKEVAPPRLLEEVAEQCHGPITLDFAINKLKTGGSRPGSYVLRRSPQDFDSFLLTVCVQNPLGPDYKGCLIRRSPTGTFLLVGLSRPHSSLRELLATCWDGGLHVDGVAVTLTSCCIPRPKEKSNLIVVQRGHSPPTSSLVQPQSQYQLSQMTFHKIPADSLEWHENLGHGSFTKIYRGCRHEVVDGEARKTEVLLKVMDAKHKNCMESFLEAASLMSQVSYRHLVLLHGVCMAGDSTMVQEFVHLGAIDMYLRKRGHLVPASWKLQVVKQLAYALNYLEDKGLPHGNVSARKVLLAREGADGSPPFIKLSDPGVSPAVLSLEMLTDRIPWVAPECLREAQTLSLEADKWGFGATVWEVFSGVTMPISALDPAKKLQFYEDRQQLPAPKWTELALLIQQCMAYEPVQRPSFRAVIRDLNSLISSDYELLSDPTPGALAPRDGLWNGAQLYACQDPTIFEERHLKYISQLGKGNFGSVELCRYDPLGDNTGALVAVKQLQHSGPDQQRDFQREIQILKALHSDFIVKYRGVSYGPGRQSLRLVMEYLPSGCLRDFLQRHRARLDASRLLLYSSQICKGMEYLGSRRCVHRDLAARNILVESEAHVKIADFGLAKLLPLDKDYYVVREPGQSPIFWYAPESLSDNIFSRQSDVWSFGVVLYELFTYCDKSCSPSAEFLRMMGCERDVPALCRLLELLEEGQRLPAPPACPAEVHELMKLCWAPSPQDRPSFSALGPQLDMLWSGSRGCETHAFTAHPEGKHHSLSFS
The series is described as follows: Binding affinity to JAK3 (unknown origin).

Series [10] deals with Epithelial discoidin domain-containing receptor 1 (Homo sapiens) (UniProt Q08345). The series is described as follows: Binding affinity to DDR1 (unknown origin).
Series [11] has as its target Tyrosine-protein kinase BTK (Homo sapiens) (UniProt Q06187). Nature of the series: Binding affinity to BTK (unknown origin).
Series [12] can be described thus: Clearance in Sprague-Dawley rat at 25 mg/kg, po by LC/MS analysis. Also noted: dose 25 mg/kg, route oral. It counts as ADME, organism-based. Particulars: in vivo. The essentials:
as §3

The target of series [13] is Tyrosine-protein kinase ABL1 (Homo sapiens) (UniProt P00519). The series is described as follows: Binding affinity to ABL1 (unknown origin).
A short description of series [14]: Antiproliferative activity against human H1299 cells expressing wild-type EGFR after 72 hrs by MTS assay. Particulars: NCI-H1299, 72 h. It counts as cell-based. Summed up:
as §1

The subject of series [15] is NCI-H1975. Nature of the series: Antitumor activity against human NCI-H1975 cells xenografted in po dosed SCID nude mouse assessed as tumor growth inhibition administered qd after 14 days. The class given is functional, organism-based. The essentials: as §2
Another series deals with NCI-H358. The series is described as follows: Antiproliferative activity against human NCI-H358 cells expressing wild-type EGFR after 72 hrs by MTS assay. It counts as cell-based. The settings on record: NCI-H358, 72 h.
Series [16] deals with NCI-H1975. Nature of the series: Antitumor activity against human NCI-H1975 cells xenografted in SCID nude mouse assessed as tumor growth inhibition at 30 mg/kg, po qd after 14 days. Particulars: NCI-H1975, 336 h, read-out: TGI. The class given is functional. The essentials:
as §2

Series [17] deals with T1, Epidermal growth factor receptor. Nature of the series: Binding affinity to EGFR L858R/T790M double mutant (unknown origin).
Series [18] is described as follows: Thermodynamic aqueous solubility of the compound in PBS buffer at pH 6.8 after 24 hrs by HPLC analysis. It counts as physicochemical. Particulars: PBS buffer, pH 6.8; read-out: Therm_solubility. The essentials:
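Compound was shaken in aqueous buffer at pH 6.8 for 24 h at ambient temperature; dissolved concentration was measured by HPLC.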

The target in series [19] is Epidermal growth factor receptor (Homo sapiens, UniProt P00533, T790M). The series is described as follows: Inhibition of EGFR T790M mutant (unknown origin). It counts as protein assay.

Values after ≈ are worked out from the molar mass of the structure shown. Active and inactive are the calls of the source. No cut-off for these calls is given here.

T1 sequence (P00533 25-1210 T790M/L858R limits assumed): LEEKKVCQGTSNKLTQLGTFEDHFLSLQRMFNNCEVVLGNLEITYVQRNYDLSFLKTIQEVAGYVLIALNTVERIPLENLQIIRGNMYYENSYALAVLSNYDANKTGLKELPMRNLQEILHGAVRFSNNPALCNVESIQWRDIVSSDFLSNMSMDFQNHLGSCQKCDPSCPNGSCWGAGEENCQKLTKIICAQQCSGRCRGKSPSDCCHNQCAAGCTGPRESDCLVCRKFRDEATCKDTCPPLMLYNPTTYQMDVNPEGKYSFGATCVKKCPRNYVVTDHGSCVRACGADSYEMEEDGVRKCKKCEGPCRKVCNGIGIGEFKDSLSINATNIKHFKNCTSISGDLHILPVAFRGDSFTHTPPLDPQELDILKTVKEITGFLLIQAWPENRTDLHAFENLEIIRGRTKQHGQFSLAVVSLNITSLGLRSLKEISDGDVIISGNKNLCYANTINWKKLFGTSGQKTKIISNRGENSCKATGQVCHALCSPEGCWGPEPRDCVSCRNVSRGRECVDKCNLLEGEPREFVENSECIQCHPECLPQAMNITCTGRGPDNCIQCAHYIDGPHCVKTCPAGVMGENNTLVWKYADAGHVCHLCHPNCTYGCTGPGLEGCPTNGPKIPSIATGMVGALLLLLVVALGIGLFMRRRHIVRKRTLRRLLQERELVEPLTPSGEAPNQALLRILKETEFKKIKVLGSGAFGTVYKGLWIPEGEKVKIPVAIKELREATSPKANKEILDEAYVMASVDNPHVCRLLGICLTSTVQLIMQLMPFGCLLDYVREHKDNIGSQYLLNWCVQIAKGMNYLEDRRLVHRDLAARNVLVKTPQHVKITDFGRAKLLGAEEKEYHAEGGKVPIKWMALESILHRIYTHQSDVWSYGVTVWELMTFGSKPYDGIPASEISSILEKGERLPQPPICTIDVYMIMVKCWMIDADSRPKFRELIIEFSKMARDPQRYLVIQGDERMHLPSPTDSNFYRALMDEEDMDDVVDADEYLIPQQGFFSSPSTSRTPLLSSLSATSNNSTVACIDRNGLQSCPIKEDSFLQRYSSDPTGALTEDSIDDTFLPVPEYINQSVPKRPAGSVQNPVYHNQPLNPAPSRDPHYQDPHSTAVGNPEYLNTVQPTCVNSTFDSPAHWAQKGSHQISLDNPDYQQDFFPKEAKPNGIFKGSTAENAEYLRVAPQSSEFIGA
Sequence of Mast/stem cell growth factor receptor Kit (Homo sapiens) (P10721 whole entry): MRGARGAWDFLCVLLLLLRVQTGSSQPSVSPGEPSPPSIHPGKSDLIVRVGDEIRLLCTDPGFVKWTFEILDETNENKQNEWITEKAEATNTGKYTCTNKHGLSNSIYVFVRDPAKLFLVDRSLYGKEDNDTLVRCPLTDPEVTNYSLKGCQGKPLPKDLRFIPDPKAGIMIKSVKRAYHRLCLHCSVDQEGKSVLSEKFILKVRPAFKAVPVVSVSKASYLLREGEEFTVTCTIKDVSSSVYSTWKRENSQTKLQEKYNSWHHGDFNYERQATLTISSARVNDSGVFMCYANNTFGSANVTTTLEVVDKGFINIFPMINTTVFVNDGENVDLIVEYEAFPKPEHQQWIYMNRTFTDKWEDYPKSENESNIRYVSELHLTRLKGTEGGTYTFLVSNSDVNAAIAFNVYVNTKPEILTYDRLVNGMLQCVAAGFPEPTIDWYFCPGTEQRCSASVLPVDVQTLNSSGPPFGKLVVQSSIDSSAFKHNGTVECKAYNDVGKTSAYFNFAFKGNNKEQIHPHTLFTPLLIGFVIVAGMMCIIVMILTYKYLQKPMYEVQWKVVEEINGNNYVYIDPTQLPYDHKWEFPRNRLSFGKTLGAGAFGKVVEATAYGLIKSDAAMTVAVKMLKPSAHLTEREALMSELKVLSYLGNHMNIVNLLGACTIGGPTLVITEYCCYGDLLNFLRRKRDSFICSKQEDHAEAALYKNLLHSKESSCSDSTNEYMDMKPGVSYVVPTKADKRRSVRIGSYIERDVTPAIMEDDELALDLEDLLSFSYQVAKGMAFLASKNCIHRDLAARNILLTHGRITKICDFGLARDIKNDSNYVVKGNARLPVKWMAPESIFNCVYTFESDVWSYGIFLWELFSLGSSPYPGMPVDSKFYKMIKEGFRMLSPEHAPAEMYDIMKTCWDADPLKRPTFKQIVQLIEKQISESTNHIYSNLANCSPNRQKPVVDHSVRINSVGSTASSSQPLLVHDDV
Sequence of Proto-oncogene tyrosine-protein kinase Src (Homo sapiens) (P12931 2-536 limits assumed): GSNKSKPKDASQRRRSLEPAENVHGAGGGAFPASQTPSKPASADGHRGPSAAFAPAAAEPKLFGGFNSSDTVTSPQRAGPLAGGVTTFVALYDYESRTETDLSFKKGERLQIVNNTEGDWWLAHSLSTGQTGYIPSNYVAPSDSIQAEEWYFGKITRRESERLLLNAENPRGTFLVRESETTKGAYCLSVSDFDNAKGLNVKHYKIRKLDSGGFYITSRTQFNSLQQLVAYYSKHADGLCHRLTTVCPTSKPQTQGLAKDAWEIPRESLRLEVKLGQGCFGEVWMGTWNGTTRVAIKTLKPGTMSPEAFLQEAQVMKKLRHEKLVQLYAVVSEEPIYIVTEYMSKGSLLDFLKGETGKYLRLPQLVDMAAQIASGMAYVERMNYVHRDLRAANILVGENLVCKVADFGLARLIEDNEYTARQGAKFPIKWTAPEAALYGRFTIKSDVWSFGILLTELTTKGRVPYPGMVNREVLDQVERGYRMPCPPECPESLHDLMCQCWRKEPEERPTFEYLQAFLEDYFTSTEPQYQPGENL
Sequence of Tyrosine-protein kinase BTK (Homo sapiens) (Q06187 whole entry): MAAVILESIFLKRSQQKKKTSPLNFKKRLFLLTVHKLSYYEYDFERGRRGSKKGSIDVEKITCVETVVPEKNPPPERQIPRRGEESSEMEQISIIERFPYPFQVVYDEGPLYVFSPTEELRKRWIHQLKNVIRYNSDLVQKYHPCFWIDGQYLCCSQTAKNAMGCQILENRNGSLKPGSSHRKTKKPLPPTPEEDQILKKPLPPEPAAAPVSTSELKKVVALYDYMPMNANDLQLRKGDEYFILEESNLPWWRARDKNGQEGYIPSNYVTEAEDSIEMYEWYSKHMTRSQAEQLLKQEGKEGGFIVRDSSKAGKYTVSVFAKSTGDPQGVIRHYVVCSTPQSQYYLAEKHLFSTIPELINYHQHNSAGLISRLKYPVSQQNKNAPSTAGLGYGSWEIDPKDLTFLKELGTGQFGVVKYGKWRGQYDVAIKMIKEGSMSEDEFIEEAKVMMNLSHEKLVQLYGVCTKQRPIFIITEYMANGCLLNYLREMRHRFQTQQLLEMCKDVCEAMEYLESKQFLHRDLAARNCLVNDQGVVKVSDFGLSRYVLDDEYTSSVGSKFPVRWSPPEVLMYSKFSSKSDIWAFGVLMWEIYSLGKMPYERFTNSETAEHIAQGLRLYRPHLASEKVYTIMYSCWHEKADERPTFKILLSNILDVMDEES
Sequence of Epithelial discoidin domain-containing receptor 1 (Homo sapiens) (Q08345 whole entry, the tested form may be a part): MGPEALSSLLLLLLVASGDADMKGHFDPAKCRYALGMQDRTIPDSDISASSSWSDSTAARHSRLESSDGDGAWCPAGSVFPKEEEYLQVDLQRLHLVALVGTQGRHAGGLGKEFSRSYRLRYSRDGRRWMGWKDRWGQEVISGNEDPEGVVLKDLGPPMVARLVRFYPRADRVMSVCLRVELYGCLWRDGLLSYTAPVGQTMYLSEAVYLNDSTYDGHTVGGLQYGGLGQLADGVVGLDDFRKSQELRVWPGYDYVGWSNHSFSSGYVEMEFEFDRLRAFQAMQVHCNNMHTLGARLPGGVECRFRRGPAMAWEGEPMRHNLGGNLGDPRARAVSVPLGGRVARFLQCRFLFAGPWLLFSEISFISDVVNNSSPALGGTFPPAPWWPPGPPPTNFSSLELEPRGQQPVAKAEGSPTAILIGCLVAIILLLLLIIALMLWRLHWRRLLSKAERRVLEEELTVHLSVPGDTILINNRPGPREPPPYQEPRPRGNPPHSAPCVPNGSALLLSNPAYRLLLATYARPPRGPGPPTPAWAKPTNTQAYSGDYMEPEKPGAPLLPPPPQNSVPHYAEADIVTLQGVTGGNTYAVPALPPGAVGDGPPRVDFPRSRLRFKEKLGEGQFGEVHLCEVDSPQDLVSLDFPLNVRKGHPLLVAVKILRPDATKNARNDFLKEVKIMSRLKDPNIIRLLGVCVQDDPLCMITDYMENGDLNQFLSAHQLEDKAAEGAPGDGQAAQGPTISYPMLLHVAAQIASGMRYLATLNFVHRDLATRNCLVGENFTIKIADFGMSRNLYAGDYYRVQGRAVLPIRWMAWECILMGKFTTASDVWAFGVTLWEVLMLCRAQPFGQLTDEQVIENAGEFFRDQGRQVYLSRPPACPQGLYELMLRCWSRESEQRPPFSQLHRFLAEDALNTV

With `C=CC(=O)N1CC[C@H](N2C(=O)N(c3ccccc3)Cc3cnc(Nc4ccc(N5CCN(C)CC5)c(C)c4)nc32)C1`, the half-inhibitory concentration (IC50) (in general, the midpoint of a concentration-inhibition curve) is 16000 nM in series [1]; more than 10000 nM in series [2]; 9.2 nM in series [3]; 5100 nM in [14]; more than 20000 nM in the series with NCI-H358; 10 nM in series [19]. In the series with Mus musculus, the Activity is reported as less than 5%. Besides, the total exposure AUC(0-inf) (usually total exposure, with the tail of the curve extrapolated) in series [4] worked out at 1640 ng·h/mL. The outcome in series [5], in series [6], in [9], in [10], in [11] and in [13] was Active. Moreover, the bioavailability (as a rule, dose-corrected exposure relative to a reference, in per cent) in series [7] is 30%. The inhibition result in series [8] is “Active”. Also, the CL/F – broadly, clearance divided by bioavailability, as obtained after extravascular dosing – in series [12] was 167 mL/min/kg. In addition, the TGI result in the series on NCI-H1975 [15] was “Dose-dependent effect”. Also, the inhibition in vivo at 30 mg/kg in the series with NCI-H1975 [16] is 56.8%. In addition, the Kd (in general, the free concentration of one partner at which half of the binding sites on the other are occupied at equilibrium, for simple one-to-one binding) in series [17] stood at 1.4 nM. Also, in [18], the solubility thermodynamic at 24 h came to 1270 µg/mL (≈ 2290 µM).
